This data set is described as follows: Toxicity liver stage against HepG2, at 10uM. It is filed as cell-based. On the set-up: test concentration 10 uM, cell line HepG2-A16-CD81EGFP. Conditions: human, HepG2-A16-CD81EGFP cells; read-out: INHIBITION
The method in brief: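 Uninfected HepG2-A16-CD81EGFP cells, 3 × 10^3 per well, 1536-well, plated on prespotted compound at 10 μM final, parasite-free screening media added to match infected plates; puromycin 10 μM positive, DMSO 0.5% negative; run in parallel with 48 h PbLuc assay at 37 °C, 5% CO2; viability by CellTiter-Glo luminescence, normalized to controls.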
`O=C(NCCc1nnc2n1CCCCC2)N1CCC2(CCCC2)CC1`: the cytotoxicity at 10 µM is -7.94%.
As for `CCOC(C)c1nccn1CCC(=O)Nc1cc(C)on1` (configuration not stated), the figure is 10.1%; as for `Cc1nn(CCO)c(C)c1CNC1CCOc2ccccc21` (configuration not stated), 14.4%; as for `CCN(Cc1nc2c(cnn2C)c(=O)[nH]1)c1cccc(Cl)c1`, 1.18%.
As for `CN(C)c1nccc(C2CN(C(=O)CO)C2)n1`, the figure is -10.6%.
The same measure for `COc1cc(N2CCC3(CC2)CN(CCO)c2ccccc23)ncn1`: 19.7%; for `CN1CCC(Cc2cnc(CNC(=O)Cc3cccc(F)c3)cn2)CC1`: -2.67%; for `CS(=O)(=O)NCCN1CCOC2(CCc3ccccc32)C1` (configuration not stated): -9.63%.
With `CCOCn1cc(NC(=O)C2CCN(S(C)(=O)=O)CC2)cn1`, the cytotoxicity at 10 µM was -10.7%.
As for `CC(C)C(=O)N1CCN(c2ncnc3cc4c(cc23)OCCO4)CC1`, the figure is 2.41%.
As for `O=C(CSCC1CC1)N1CCCN(c2ccc(F)cc2)CC1`, the figure is -4.43%.
The same measure for `CC(C)(C)C1CC(=O)Nc2c1cnn2Cc1ccco1` (configuration not stated): -2.17%; for `CCCn1nc(C)c2c1NC(=O)CC2c1ccc(CN2CCCC2)s1` (configuration not stated): 0.355%; for `COCC1CN(CC2CC2)Cc2nn(CC3CC3)cc21` (configuration not stated): -71.4%.
On to `CN(C)C(c1ccccn1)C1CCC(CNC(=O)C2CC2)CC1` (configuration not stated), for which the cytotoxicity at 10 µM was determined as 6.6%.
The same measure for `Cc1oc(C)c(C(=O)NS(=O)(=O)c2ccc3c(c2)OCCCO3)c1C`: 6.08%; for `Cc1cc(C)c(S(=O)(=O)Nc2c(C)nc(N(C)C)nc2C)cc1C`: 6.63%.
Take `c1nc2c(c(C3CC3)n1)CCN(Cc1ccoc1)CC2`: the cytotoxicity at 10 µM is -22.7%.
In the case of `Cc1cccc(N2CCN(C(=O)CC3(O)CCCC3)C(C)C2)n1` (configuration not stated), the cytotoxicity at 10 µM came out at 15.9%.
The same measure for `Cc1cccc(-c2nc(CN3CCc4c(ncn4C)C3)no2)c1`: -9.42%; for `CC(C)CN1CCC(c2nc3c([nH]2)CC(C)(C)CNC3=O)C1` (configuration not stated): -10.6%; for `CC(C)Cc1cc(C(=O)N2CCCN(c3cccnn3)CC2)[nH]n1`: -10.5%.
Take `CCS(=O)(=O)Cc1ccn(-c2cccc(F)c2)n1`: the cytotoxicity at 10 µM was -0.988%.
The same measure for `CC(C)=CCN1C[C@@H](C(=O)O)C[C@H](C(=O)Nc2ccc(C)nc2)C1`: 5.67%.
As for `CCOC1CC2(CCN(C(=O)COC)CC2)c2cc(C)ccc21` (configuration not stated), the figure is -142%; as for `CCCn1ncc(-c2ccnc(NC3CCCc4ccccc43)n2)c1C` (configuration not stated), 20.6%; as for `CCc1ccccc1OCCCN(C)C(=O)C1CCCN1C(N)=O` (configuration not stated), 0.369%.
With `CC(Oc1ccc(F)c(F)c1)C(=O)N(CC(N)=O)C1CCCC1` (configuration not stated), the cytotoxicity at 10 µM was -0.146%.
The same measure for `C1CCC(CNC2CCCN(Cc3noc(C4CC4)n3)C2)CC1` (configuration not stated): -4.15%; for `c1csc(-c2noc(C3CCCNC3)n2)c1` (configuration not stated): -2.5%.
The same measure for `Cc1cc(C(=O)N2CCCC(n3cncn3)C2)no1` (configuration not stated): -9.98%; for `O=C(c1cc(Br)ccc1Cl)N1CCN(Cc2ccco2)CC1`: -49.4%; for `Cc1occc1CN(C)C(=O)Nc1ccc(=O)n(C)c1`: -53.5%.
The same measure for `c1cncc(OC[C@@]23CCC[C@@H]2CN(CC2CCOCC2)C3)c1`: 7.66%; for `CCC(O)CNc1nccc(-c2ccc(C)nc2C)n1` (configuration not stated): -2.92%; for `Cc1noc(C)c1CN(C)C(=O)C1CCN(S(N)(=O)=O)CC1`: 7.47%.
Turning to `O=C(CCNc1ccc(Br)cn1)NCc1ccncc1`, the cytotoxicity at 10 µM was -0.222%.
As for `O=C(c1ccc(N2CCCC2)nn1)N1CCc2ccccc21`, the figure is 2.6%; as for `NS(=O)(=O)CCN1CCOC(c2ccsc2)C1` (configuration not stated), 5.31%.
As for `COc1cccc(NC(=O)N(CCC(F)(F)F)C[C@H](O)CO)c1`, the figure is -9.48%.
Consider `CS(=O)(=O)c1ccc(CNC(=O)NCc2cc[nH]n2)cc1`, for which the cytotoxicity at 10 µM was found to be 1.22%.
As for `Cc1ccc(C(=O)N2CCc3c(CN4CCCC4)nn(C)c3C2)cc1C`, the figure is -4.86%; as for `CC(=O)c1cccc(NC(=O)COc2c(C)n(C)ccc2=O)c1`, 2.45%.
As for `Cc1ccc(N2CCC3(CCN(C(=O)C4CCOC4)CC3)CC2)nn1` (configuration not stated), the figure is -0.28%; as for `CN(C)S(=O)(=O)N1CCC(c2ccnc(Nc3ccccn3)n2)C1` (configuration not stated), 3.25%.
Consider `Cc1cc(CN(CC(N)=O)CC(C)C)on1`, for which the cytotoxicity at 10 µM is 6.36%.
As for `CCCc1n[nH]c(C2CN(C(=O)c3ccc(C)[nH]c3=O)CCO2)n1` (configuration not stated), the figure is 0.238%; as for `COc1ccc(OCc2nc(C(=O)N3CC(O)C3)co2)cc1`, -9.29%; as for `COc1cc(CN2CCC3(CC(Nc4ccncn4)C3)C2)cc(OC)c1` (configuration not stated), -9.27%.
As for `CS(=O)(=O)NCC1CCCCN1C(=O)c1csc(-c2ccsc2)n1` (configuration not stated), the cytotoxicity at 10 µM was -5.89%.
As for `Cc1cc2ccccc2n1CC(=O)N[C@@H](C)C(=O)O`, the cytotoxicity at 10 µM is 0.77%.
As for `COCCOCC(=O)N1CCc2cc(Cl)cc(Cl)c2C1`, the figure is 1.4%; as for `Cc1ccc2nc(CNCCCN3CCCC3)cc(O)c2c1`, -49.6%; as for `O=C(NCC(O)c1cccs1)c1cccc(Cl)c1` (configuration not stated), -17.8%.
As for `COCCN1CC(=O)c2sc(NC(C)C)nc2C1`, the figure is -4.91%; as for `Cc1cc(CN(C)Cc2csc(-c3cccs3)n2)n[nH]1`, -4.14%; as for `O=C1CC(NS(=O)(=O)N2CCOCC2)CN1Cc1ccc(F)cc1` (configuration not stated), -11%.
On to `Cc1cccc(CCC(=O)N2CCCC(c3cc(C(N)=O)[nH]n3)C2)c1` (configuration not stated), for which the cytotoxicity at 10 µM was -7.1%.
As for `CC(=O)c1cc(CN2C[C@@H]3CC[C@H]2CN(S(=O)(=O)N(C)C)C3)cs1`, the figure is -8.19%; as for `CC(Cn1cccn1)NC(=O)N1CCN(Cc2ccco2)CC1` (configuration not stated), -20.6%.
The same measure for `CN(CC(=O)N(C)C)Cc1ccc(C#N)cc1F`: 6.56%; for `O=C(c1cccc(S(=O)(=O)NC[C@@H]2C[C@H](F)CN2)c1)N1CCCCC1`: 3.5%.
As for `CCc1c(C(=O)N2CCOC(C)(C)C2)cnn1-c1ccccn1`, the figure is -7.92%; as for `CN(C)CCn1c2c(ccc1=O)CC(NC(=O)c1ccsc1)CC2` (configuration not stated), 2.15%.
Take `Cc1cccc(CSc2ncc(Cl)c(C(=O)O)n2)c1`: the cytotoxicity at 10 µM amounted to 3.86%.
As for `CS(=O)(=O)N[C@@H]1CN(Cc2ccco2)C[C@@H]2CCCO[C@@H]21`, the figure is 6.15%.
As for `Cc1oc(-c2ccco2)nc1CC(=O)N1CCC(C(O)C(F)(F)F)CC1` (configuration not stated), the figure is -5.25%; as for `CCOCC(=O)N(C)c1ccc(F)c(Cl)c1`, -3.99%.
The same measure for `Cc1nccc(CNc2cc(N3CCCC3CO)ncn2)n1` (configuration not stated): -14%.
Take `Cc1nn(C)cc1CN1C[C@H]2CC[C@@H](C1)N(Cc1c(C)noc1C)C2=O`: the cytotoxicity at 10 µM was found to be 5.9%.
The same measure for `CCn1ccc(C(=O)N2CCCN(Cc3ccccc3F)CC2)cc1=O`: 9.47%; for `COc1ccccc1NC(=O)NCc1cn[nH]c1`: 16.9%.

(Values after ChEMBL document CHEMBL4513216, “Probing the Open Global Health Chemical Diversity Library for Multistage-Active Starting Points for Next-Generation Antimalarials” (ACS Infect Dis, 2020).)
